From article PMC9055346 (RSC Advances, 2020)
Values joined by “and” are separate entries in the source; they are usually repeats but may differ in a detail not shown here. Equal entries are not always repeated.

Tests used:
[1] = Antioxidant assay, ORAC-FL method; details: compound and Trolox at 8 μM, 37 °C, three independent experiments
In short: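 ORAC-FL in 75 mM phosphate buffer, 200 μL total: test compound, Trolox (both 8 μM) or buffer blank with 150 nM fluorescein solution, kept dark at 37 °C for 30 min. Then 12 mM AAPH solution is added and fluorescence (ex 485/em 535 nm) read every 1 min for 15 min. Net AUC vs blank is expressed as Trolox equivalents (Trolox = 1). Triplicates; three independent experiments, mean ± SEM.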

[2] = biological target: AChE from electric eel (EeAChE) (Electrophorus electricus, UniProt O42275); assay: In vitro AChE inhibition, modified Ellman's method; format: biochemical; details: for IC50: EeAChE IC50 ± SEM, mean of three independent experiments; for AChE inhibitory activity (in words): up to 10 mM; for inhibition at 156 µM / inhibition at 312 µM / inhibition at 625 µM / inhibition at 1250 µM / inhibition at 2500 µM / inhibition at 5000 µM / inhibition at 10000 µM: read-out: % of AChE inhibition
[3] = Metal chelation study by UV spectrophotometer; format: physicochemical; details: for chelation of Fe^3+ (in words): UV spectra 200 to 600 nm
In short: (§1)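 UV spectra from 200 to 600 nm at 37 °C. Test compound and metal salt (FeCl3, CuCl2, ZnSO4·H2O or AlCl3·6H2O) are combined at 100 μM each and incubated at 37 °C for 30 min. Compound-alone spectra use water in place of metal. Read-outs are % change in absorbance, (+) for decrease and (−) for increase, plus band shift.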

[4] = Metal chelation study by UV spectrophotometer; format: physicochemical; details: for chelation of Al^3+ (in words): UV spectra 200 to 600 nm
In short: as §1

[5] = Metal chelation study, selectivity towards essential metals; format: physicochemical; details: UV spectra
In short: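 KCl, NaCl, CaSO4 or […] solutions are mixed with test compound at 100 μM each ligand and metal, incubated at 37 °C for 30 min, and scanned by UV from 200 to 600 nm, with compound-alone spectra taken in water. For the affinity check, Fe3+, Zn2+, Cu2+, Ca2+, Mg2+, Na+ and K+ are mixed at equal concentrations with test compound at 100 μM.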

[6] = Stoichiometric study of Fe^3+–5i complex; format: physicochemical; details: Fe^3+ 0–100 μM, 5i 100 μM; at 239 nm and 327 nm as printed
In short: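 UV titration at 37 °C: 100 μM test compound in a cuvette receives 20 μL aliquots of 1 mM FeCl3, raising Fe3+ in 10 μM steps to a final 10–100 μM. Spectra are recorded after each addition. A Job's plot is built from band absorbances, and the mole fraction is obtained by extrapolation.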

[7] = Affinity study of 5i towards Fe^3+ in metal pool; format: physicochemical; details: Zn^2+, Cu^2+, Ca^2+, Mg^2+, Na^+ and K^+ and 5i, 100 μM each

Chain of AChE from electric eel (EeAChE) (O42275 24-633): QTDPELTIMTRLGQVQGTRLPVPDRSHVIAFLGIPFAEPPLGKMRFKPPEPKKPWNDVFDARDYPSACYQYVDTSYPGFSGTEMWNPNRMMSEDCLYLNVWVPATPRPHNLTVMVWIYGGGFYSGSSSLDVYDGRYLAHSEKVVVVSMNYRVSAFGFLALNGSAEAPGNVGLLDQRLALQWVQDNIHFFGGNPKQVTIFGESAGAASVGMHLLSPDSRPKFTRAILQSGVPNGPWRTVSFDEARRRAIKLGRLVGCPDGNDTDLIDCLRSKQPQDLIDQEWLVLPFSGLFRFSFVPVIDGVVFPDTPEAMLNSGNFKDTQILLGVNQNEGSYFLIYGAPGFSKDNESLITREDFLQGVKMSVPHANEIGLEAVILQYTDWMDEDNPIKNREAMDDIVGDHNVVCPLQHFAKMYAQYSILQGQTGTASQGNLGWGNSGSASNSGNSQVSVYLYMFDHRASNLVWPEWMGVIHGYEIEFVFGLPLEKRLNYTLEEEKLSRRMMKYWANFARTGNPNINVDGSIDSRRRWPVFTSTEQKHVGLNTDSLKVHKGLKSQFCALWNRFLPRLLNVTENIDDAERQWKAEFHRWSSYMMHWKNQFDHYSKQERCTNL

SMILES | ORAC index ± SEM [1] | IC50 [2] | inhibition at 156 µM [2] | inhibition at 312 µM [2] | inhibition at 625 µM [2] | inhibition at 1250 µM [2] | inhibition at 2500 µM [2] | inhibition at 5000 µM [2] | inhibition at 10000 µM [2] | further results
Cc1ncc(COCc2cn(Cc3ccccc3)nn2)c(CO)c1O [Compound 5a, 5-(((1-Benzyl-1H-1,2,3-triazol-4-yl)methoxy)methyl)-4-(hydroxymethyl)-2-methylpyridin-3-ol] | 1.0564 Trolox equivalents | > 10000 µM |  |  |  |  |  |  |  | AChE inhibitory activity (in words) [2]: inactive
Cc1ccc(Cn2cc(COCc3cnc(C)c(O)c3CO)nn2)cc1 [Compound 5b, 4-(Hydroxymethyl)-2-methyl-5-(((1-(4-methylbenzyl)-1H-1,2,3-triazol-4-yl)methoxy)methyl)pyridin-3-ol] | 1.8428 Trolox equivalents | 3380 µM |  |  |  |  |  |  |  | 
Cc1cccc(Cn2cc(COCc3cnc(C)c(O)c3CO)nn2)c1 [Compound 5c, 4-(Hydroxymethyl)-2-methyl-5-(((1-(3-methylbenzyl)-1H-1,2,3-triazol-4-yl)methoxy)methyl)pyridin-3-ol] | 2.0164 Trolox equivalents | 1380 µM | 22.5% | 26.9% | 39.1% | 53.8% | 64.1% | 73.4% | 81.9% | chelation of Fe^3+ (in words) [3]: chelated; chelation of Al^3+ (in words) [4]: chelated
Cc1ccccc1Cn1cc(COCc2cnc(C)c(O)c2CO)nn1 [Compound 5d, 4-(Hydroxymethyl)-2-methyl-5-(((1-(2-methylbenzyl)-1H-1,2,3-triazol-4-yl)methoxy)methyl)pyridin-3-ol] | 1.9723 Trolox equivalents | 907 µM | 33.5% | 36.4% | 51.1% | 58.6% | 69.6% | 81.3% | 86% | 
COc1cccc(Cn2cc(COCc3cnc(C)c(O)c3CO)nn2)c1 [Compound 5e, 4-(Hydroxymethyl)-5-(((1-(3-methoxybenzyl)-1H-1,2,3-triazol-4-yl)methoxy)methyl)-2-methylpyridin-3-ol] | 1.8862 Trolox equivalents | 4570 µM |  |  |  |  |  |  |  | 
COc1cc(Cn2cc(COCc3cnc(C)c(O)c3CO)nn2)cc(OC)c1 [Compound 5f, 5-(((1-(3,5-Dimethoxybenzyl)-1H-1,2,3-triazol-4-yl)methoxy)methyl)-4-(hydroxymethyl)-2-methylpyridin-3-ol] | 2.3425 Trolox equivalents | 2650 µM |  |  |  |  |  |  |  | 
Cc1ncc(COCc2cn(Cc3ccc(F)cc3)nn2)c(CO)c1O [Compound 5g, 5-(((1-(4-Fluorobenzyl)-1H-1,2,3-triazol-4-yl)methoxy)methyl)-4-(hydroxymethyl)-2-methylpyridin-3-ol] | 1.4489 Trolox equivalents | 6470 µM |  |  |  |  |  |  |  | 
Cc1ncc(COCc2cn(Cc3cccc(F)c3)nn2)c(CO)c1O [Compound 5h, 5-(((1-(3-Fluorobenzyl)-1H-1,2,3-triazol-4-yl)methoxy)methyl)-4-(hydroxymethyl)-2-methylpyridin-3-ol] | 2.1015 Trolox equivalents | 1540 µM | 19% | 25.5% | 35.1% | 56.4% | 60.5% | 66.6% | 69% | 
Cc1ncc(COCc2cn(Cc3cc(F)cc(F)c3)nn2)c(CO)c1O [Compound 5i, 5-(((1-(3,5-Difluorobenzyl)-1H-1,2,3-triazol-4-yl)methoxy)methyl)-4-(hydroxymethyl)-2-methylpyridin-3-ol] | 1.21 ± 0.28 Trolox equivalents and 1.2138 Trolox equivalents | 1560 µM | 15% | 26.6% | 35.4% | 43% | 61.4% | 66.8% | 77.9% | chelation of Ca^2+, Mg^2+, Na^+ and K^+ (in words) [5]: did not chelate these metal ions at all; mole fraction from Job's plot [6]: 0.5; affinity towards Fe^3+ in the metal pool (in words) [7]: showed affinity towards Fe^3+ in the metal pool; chelation of Fe^3+ (in words) [3]: chelated; bathochromic shift with Fe^3+ ([3]; band at 292 nm): about 3 nm; chelation of Al^3+ (in words) [4]: chelated; increase in absorbance with Al^3+ ([4]; at 292 nm): 104%; bathochromic shift with Al^3+ ([4]; band at 292 nm): 4 nm
Cc1ncc(COCc2cn(Cc3ccc(Cl)cc3)nn2)c(CO)c1O [Compound 5j, 5-(((1-(4-Chlorobenzyl)-1H-1,2,3-triazol-4-yl)methoxy)methyl)-4-(hydroxymethyl)-2-methylpyridin-3-ol] | 1.9697 Trolox equivalents | 2720 µM |  |  |  |  |  |  |  | 
Cc1ncc(COCc2cn(Cc3cccc(Cl)c3)nn2)c(CO)c1O [Compound 5k, 5-(((1-(3-Chlorobenzyl)-1H-1,2,3-triazol-4-yl)methoxy)methyl)-4-(hydroxymethyl)-2-methylpyridin-3-ol] | 0.8358 Trolox equivalents | 2710 µM |  |  |  |  |  |  |  | 
Cc1ncc(COCc2cn(Cc3ccc(Cl)c(Cl)c3)nn2)c(CO)c1O [Compound 5l, 5-(((1-(3,4-Dichlorobenzyl)-1H-1,2,3-triazol-4-yl)methoxy)methyl)-4-(hydroxymethyl)-2-methylpyridin-3-ol] | 1.9421 Trolox equivalents | 3380 µM |  |  |  |  |  |  |  | 
Cc1ncc(COCc2cn(Cc3ccc(Br)cc3)nn2)c(CO)c1O [Compound 5m, 5-(((1-(4-Bromobenzyl)-1H-1,2,3-triazol-4-yl)methoxy)methyl)-4-(hydroxymethyl)-2-methylpyridin-3-ol] | 1.215 Trolox equivalents | 3140 µM |  |  |  |  |  |  |  | 
Cc1ncc(COCc2cn(Cc3cccc(Br)c3)nn2)c(CO)c1O [Compound 5n, 5-(((1-(3-Bromobenzyl)-1H-1,2,3-triazol-4-yl)methoxy)methyl)-4-(hydroxymethyl)-2-methylpyridin-3-ol] | 2.2079 Trolox equivalents | 1080 µM | 14.7% | 25.8% | 42% | 57.4% | 70.2% | 75.9% | 86.3% | 
Cc1ncc(COCc2cn(Cc3ccc(C(F)(F)F)cc3)nn2)c(CO)c1O [Compound 5o, 4-(Hydroxymethyl)-2-methyl-5-(((1-(4-(trifluoromethyl)benzyl)-1H-1,2,3-triazol-4-yl)methoxy)methyl)pyridin-3-ol] | 2.0758 Trolox equivalents | 6520 µM |  |  |  |  |  |  |  | 
Cc1ncc(COCc2cn(Cc3cccc(C(F)(F)F)c3)nn2)c(CO)c1O [Compound 5p, 4-(Hydroxymethyl)-2-methyl-5-(((1-(3-(trifluoromethyl)benzyl)-1H-1,2,3-triazol-4-yl)methoxy)methyl)pyridin-3-ol] | 0.8718 Trolox equivalents | 3650 µM |  |  |  |  |  |  |  | 
Cc1ncc(COCc2cn(Cc3ccccc3C(F)(F)F)nn2)c(CO)c1O [Compound 5q, 4-(Hydroxymethyl)-2-methyl-5-(((1-(2-(trifluoromethyl)benzyl)-1H-1,2,3-triazol-4-yl)methoxy)methyl)pyridin-3-ol] | 0.7168 Trolox equivalents | 1130 µM | 22.5% | 26.9% | 39.1% | 53.8% | 64.1% | 73.4% | 81.9% | chelation of Fe^3+ (in words) [3]: chelated; chelation of Al^3+ (in words) [4]: chelated
Cc1ncc(CO)c(CO)c1O [Pyridoxine, reference compound] | 0.5249 Trolox equivalents |  |  |  |  |  |  |  |  | AChE inhibitory activity (in words) [2]: not an AChE inhibitor; AChE inhibitory activity (in words) ([2]; listed as pyridoxine): inactive
Cc1c(C)c2c(c(C)c1O)CCC(C)(C(=O)O)O2 (stereo not drawn) [Trolox, reference compound] | 1 Trolox equivalents |  |  |  |  |  |  |  |  | 
